From ChEMBL document CHEMBL1938337, “Discovery of novel, potent, and selective inhibitors of 3-phosphoinositide-dependent kinase (PDK1)” (J Med Chem, 2011)

What was measured:
[1] = Passive permeability in canine kidney cells; format: ADME, cell-based, Canis lupus familiaris; conditions: dog; read-out: permeability
[2] = target: T1, RAC-alpha serine/threonine-protein kinase (Homo sapiens, UniProt P31749); assay: Inhibition of His-tagged AKT1 using 5FAM-GRPRTSSFAEGCONH2 as substrate by fluorescence based assay
[3] = target: T2, 3-phosphoinositide-dependent protein kinase 1 (Homo sapiens, UniProt O15530); assay: Inhibition of PDK1-mediated AKT1 phosphorylation at T308 in human A549 cells after 2 hrs by ELISA; format: cell-based
T2 sequence (O15530 whole entry): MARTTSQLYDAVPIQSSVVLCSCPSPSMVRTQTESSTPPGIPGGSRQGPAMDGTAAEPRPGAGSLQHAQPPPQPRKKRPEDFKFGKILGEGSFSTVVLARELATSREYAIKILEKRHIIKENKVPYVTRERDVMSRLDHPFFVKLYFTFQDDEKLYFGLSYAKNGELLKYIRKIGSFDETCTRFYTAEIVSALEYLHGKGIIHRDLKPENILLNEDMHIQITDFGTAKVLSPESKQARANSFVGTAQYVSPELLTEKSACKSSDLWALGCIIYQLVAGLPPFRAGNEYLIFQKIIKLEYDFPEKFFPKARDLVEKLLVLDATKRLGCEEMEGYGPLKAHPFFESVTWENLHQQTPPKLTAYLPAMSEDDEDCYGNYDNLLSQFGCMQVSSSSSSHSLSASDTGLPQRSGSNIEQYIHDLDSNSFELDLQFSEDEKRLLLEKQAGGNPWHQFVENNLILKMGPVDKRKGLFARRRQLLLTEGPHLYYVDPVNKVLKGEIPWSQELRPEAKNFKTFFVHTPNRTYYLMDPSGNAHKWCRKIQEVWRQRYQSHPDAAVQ
Summary of the method: (§1)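 Cells seeded at 50,000 per well and left to adhere overnight. Inhibitor was added as a 3-fold serial dilution from 0.0169 nM to 10 μM for 2 h, then cells were lysed. Lysates were tested in a commercial pAKT-T308 sandwich ELISA per the kit protocol. IC50 from duplicates, each run repeated at least twice.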

[4] = target: T2, 3-phosphoinositide-dependent protein kinase 1; assay: Inhibition of PDK1-mediated AKT1 phosphorylation at T308 in human H460 cells after 2 hrs by ELISA; format: cell-based; summary of the method: as §1
[5] = target: Serine/threonine-protein kinase Chk2 (Homo sapiens) (UniProt O96017); assay: Inhibition of CHEK2 at 1 uM
Chain of Serine/threonine-protein kinase Chk2 (Homo sapiens) (O96017 whole entry): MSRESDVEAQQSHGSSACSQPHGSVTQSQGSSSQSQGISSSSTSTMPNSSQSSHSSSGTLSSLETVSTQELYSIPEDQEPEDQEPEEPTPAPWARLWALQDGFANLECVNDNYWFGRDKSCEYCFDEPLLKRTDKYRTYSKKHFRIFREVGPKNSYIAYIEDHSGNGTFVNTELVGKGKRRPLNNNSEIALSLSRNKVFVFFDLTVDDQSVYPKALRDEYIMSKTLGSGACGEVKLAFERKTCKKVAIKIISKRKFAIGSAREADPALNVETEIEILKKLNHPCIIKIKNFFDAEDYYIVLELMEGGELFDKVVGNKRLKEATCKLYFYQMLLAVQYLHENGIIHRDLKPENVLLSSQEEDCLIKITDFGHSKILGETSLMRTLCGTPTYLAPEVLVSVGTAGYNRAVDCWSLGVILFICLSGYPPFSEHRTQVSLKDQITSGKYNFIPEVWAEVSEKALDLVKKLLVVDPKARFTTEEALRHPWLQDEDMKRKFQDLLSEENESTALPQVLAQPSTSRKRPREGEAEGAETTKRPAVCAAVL

[6] = target: T3, Serine/threonine-protein kinase MARK1 (Homo sapiens, UniProt Q9P0L2); assay: Inhibition of MARK1 at 1 uM
[7] = target: Serine/threonine-protein kinase PAK 4 (Homo sapiens) (UniProt O96013); assay: Inhibition of PAK4 at 1 uM
Chain of Serine/threonine-protein kinase PAK 4 (Homo sapiens) (O96013 whole entry, looked up): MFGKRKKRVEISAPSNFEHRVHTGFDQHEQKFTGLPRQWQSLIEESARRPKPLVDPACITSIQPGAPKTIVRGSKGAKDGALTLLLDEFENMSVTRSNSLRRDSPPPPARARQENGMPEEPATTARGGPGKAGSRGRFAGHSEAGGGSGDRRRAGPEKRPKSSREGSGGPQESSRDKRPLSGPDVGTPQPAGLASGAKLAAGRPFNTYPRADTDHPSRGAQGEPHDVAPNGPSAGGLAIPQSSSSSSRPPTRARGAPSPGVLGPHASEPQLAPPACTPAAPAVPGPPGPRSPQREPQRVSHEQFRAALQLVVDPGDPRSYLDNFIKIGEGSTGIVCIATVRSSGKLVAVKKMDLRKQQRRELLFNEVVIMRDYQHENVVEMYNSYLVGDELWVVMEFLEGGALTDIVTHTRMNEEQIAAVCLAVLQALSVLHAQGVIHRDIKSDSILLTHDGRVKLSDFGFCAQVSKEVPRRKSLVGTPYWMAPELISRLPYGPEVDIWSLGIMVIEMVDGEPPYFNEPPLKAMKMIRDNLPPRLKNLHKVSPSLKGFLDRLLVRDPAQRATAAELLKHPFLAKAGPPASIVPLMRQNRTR

[8] = target: T1, RAC-alpha serine/threonine-protein kinase; assay: Inhibition of AKT1 at 1 uM
[9] = target: Calcium/calmodulin-dependent protein kinase type II subunit alpha (Homo sapiens) (UniProt Q9UQM7); assay: Inhibition of CAMK2A at 1 uM
Chain of Calcium/calmodulin-dependent protein kinase type II subunit alpha (Homo sapiens) (Q9UQM7 whole entry): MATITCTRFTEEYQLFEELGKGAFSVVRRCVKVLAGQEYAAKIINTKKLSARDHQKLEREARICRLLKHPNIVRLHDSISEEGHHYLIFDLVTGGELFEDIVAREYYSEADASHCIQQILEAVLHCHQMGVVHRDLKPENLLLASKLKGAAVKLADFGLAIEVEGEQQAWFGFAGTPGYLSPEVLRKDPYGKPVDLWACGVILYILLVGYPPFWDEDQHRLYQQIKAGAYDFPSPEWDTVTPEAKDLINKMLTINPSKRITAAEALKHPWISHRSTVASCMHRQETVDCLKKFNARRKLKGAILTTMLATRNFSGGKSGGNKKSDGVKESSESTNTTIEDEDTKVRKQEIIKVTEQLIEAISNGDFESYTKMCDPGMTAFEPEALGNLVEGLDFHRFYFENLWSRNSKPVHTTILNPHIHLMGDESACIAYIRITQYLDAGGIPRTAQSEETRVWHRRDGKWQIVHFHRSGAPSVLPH

[10] = target: Mitogen-activated protein kinase kinase kinase kinase 4 (Homo sapiens) (UniProt O95819); assay: Inhibition of MAP4K4 at 1 uM
Chain of Mitogen-activated protein kinase kinase kinase kinase 4 (Homo sapiens) (O95819 2-1239 limits assumed): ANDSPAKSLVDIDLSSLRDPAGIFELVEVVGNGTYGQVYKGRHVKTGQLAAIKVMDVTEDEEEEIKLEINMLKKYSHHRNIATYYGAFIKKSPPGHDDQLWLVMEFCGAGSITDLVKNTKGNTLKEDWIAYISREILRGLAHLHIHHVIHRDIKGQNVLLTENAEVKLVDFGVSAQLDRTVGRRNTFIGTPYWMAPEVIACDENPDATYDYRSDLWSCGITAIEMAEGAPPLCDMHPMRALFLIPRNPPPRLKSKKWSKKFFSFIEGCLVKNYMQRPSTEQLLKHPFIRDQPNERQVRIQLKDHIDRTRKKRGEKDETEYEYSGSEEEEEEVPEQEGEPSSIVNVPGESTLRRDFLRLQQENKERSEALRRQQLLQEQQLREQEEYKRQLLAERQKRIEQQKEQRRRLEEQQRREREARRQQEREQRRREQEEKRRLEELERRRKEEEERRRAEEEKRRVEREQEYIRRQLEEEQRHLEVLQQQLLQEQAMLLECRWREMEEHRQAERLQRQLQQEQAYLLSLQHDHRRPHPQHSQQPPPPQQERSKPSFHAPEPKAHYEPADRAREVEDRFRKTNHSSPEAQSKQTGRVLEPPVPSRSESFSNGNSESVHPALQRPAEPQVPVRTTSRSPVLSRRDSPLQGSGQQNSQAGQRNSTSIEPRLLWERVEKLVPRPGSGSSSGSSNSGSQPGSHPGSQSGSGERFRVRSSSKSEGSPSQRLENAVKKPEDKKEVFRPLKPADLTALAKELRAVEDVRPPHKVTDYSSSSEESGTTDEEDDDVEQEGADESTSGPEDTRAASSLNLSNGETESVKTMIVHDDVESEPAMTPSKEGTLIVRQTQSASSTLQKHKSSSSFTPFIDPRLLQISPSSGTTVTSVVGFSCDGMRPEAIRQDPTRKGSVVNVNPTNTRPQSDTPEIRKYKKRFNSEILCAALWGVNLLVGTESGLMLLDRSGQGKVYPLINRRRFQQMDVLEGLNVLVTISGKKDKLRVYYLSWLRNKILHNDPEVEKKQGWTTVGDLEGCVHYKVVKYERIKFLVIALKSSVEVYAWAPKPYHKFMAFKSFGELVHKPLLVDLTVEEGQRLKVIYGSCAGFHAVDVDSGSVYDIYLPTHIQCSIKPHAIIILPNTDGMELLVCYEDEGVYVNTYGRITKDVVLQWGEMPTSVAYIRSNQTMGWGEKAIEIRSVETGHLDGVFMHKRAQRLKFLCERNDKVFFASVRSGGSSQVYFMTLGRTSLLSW

[11] = target: Angiopoietin-1 receptor (Homo sapiens) (UniProt Q02763); assay: Inhibition of TEK at 1 uM
Chain of Angiopoietin-1 receptor (Homo sapiens) (Q02763 whole entry): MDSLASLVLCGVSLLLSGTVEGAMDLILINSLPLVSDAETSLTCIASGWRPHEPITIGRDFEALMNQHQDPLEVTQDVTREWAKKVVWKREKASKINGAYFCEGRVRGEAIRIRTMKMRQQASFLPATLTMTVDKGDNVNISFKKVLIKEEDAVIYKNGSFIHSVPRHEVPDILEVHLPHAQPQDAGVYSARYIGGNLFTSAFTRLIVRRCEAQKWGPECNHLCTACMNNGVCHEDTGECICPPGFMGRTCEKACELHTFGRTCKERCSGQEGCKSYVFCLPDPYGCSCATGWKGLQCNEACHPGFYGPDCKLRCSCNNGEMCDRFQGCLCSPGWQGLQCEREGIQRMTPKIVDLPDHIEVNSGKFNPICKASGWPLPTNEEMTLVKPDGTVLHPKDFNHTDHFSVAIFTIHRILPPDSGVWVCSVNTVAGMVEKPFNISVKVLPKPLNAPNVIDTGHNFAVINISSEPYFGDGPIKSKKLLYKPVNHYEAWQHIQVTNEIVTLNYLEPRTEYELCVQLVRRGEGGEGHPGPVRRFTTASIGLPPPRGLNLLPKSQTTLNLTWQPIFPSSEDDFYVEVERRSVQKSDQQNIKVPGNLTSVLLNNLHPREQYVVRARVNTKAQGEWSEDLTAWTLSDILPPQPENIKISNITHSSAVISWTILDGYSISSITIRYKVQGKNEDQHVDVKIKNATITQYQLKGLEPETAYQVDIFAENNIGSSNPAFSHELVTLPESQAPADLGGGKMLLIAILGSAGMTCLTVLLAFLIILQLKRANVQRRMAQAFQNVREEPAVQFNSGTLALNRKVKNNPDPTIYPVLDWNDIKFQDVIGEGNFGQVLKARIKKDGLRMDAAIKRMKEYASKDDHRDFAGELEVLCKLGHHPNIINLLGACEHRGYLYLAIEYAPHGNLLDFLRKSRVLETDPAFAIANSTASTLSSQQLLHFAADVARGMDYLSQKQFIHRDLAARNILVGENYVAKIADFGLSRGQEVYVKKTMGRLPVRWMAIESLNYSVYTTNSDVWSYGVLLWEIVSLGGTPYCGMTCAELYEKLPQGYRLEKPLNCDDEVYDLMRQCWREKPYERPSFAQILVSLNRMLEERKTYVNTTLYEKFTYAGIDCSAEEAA

[12] = target: Casein kinase II subunit alpha' (Homo sapiens) (UniProt P19784); assay: Inhibition of CSNK2A2 at 1 uM
Chain of Casein kinase II subunit alpha' (Homo sapiens) (P19784 whole entry, looked up): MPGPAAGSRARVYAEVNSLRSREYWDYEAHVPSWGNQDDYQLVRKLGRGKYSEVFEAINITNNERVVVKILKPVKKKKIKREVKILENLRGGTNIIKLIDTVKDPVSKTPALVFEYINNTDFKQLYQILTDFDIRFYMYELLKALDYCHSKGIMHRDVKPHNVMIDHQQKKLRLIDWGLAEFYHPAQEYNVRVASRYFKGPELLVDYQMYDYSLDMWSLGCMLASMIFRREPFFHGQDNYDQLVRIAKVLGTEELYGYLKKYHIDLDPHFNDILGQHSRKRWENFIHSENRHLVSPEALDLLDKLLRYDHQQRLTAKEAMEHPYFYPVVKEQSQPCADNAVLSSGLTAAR

[13] = target: T4, Serine/threonine-protein kinase Nek2 (Homo sapiens) (UniProt P51955); assay: Inhibition of NEK2 at 1 uM
T4 sequence (whole entry): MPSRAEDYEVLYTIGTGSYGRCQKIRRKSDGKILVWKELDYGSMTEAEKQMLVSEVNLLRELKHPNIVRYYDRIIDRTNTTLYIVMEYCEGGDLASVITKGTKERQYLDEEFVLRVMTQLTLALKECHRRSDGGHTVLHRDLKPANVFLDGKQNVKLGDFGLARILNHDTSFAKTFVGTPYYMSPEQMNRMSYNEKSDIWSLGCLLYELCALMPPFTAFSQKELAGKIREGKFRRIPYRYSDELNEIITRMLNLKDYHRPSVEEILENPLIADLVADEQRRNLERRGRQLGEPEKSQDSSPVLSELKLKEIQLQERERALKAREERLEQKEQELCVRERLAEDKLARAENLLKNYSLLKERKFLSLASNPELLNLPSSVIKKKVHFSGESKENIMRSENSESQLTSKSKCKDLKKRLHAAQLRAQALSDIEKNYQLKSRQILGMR

[14] = target: T5, Aurora kinase A (Homo sapiens, UniProt O14965); assay: Inhibition of Aurora A
T5 sequence (O14965 whole entry): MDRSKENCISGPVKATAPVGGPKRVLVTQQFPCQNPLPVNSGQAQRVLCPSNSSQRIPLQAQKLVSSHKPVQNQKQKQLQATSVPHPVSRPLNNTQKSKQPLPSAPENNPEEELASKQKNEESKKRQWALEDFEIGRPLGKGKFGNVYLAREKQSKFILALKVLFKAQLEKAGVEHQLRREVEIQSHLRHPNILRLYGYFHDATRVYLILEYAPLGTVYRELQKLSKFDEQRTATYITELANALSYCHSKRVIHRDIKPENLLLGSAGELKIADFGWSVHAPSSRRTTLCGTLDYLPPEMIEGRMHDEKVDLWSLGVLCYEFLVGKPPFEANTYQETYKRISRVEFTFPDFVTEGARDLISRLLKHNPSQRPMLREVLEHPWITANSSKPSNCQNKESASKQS

[15] = target: Glycogen synthase kinase-3 beta (Homo sapiens, UniProt P49841); assay: Inhibition of GSK3-beta
Chain of Glycogen synthase kinase-3 beta (P49841 whole entry): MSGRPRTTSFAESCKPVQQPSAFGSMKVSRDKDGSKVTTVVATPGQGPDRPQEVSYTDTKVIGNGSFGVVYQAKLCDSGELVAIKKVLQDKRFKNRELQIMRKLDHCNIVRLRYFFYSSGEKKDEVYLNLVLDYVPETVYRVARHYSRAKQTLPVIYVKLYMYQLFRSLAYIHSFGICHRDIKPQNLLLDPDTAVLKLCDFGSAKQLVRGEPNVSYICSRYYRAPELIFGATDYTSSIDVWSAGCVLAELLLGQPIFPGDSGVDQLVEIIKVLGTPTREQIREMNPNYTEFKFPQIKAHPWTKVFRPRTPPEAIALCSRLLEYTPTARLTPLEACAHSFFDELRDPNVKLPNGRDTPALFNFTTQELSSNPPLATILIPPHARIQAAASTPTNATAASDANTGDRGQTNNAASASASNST

[16] = target: T3, Serine/threonine-protein kinase MARK1; assay: Inhibition of MARK1
[17] = target: High affinity nerve growth factor receptor (Homo sapiens, UniProt P04629); assay: Inhibition of TrkA

SMILES | Papp [1] | Ki [2] | IC50 [3] | IC50 [4] | inhibition [5] | inhibition [6] | inhibition [7] | inhibition [8] | inhibition [9] | inhibition [10] | inhibition [11] | inhibition [12] | inhibition [13] | IC50 [14] | IC50 [15] | IC50 [16] | IC50 [17]
CC(C)n1cc(C(=O)c2cncc(N[C@@H]3CCN(C=O)[C@@H]3c3ccc(F)cc3)n2)c2c(N)ncnc21 | 11 ×10⁻⁶ cm/s | 170 nM | 50 nM | 120 nM | 98% | 84% | 63% | 62% | 62% | 57% | 10% | 4% | 3% | 140 nM | 180 nM | 110 nM | 200 nM
CC(=O)N1CC[C@@H](Nc2cncc(C(=O)c3cn(C(C)C)c4ncnc(N)c34)n2)[C@H]1c1ccccc1 | 11 ×10⁻⁶ cm/s | 1100 nM | 300 nM | 320 nM | 94% | 47% | 25% | 15% | 32% | 23% | 5% | 2% | -3% | 820 nM | 860 nM | 1300 nM | 910 nM
CC(=O)N1CC[C@@H](Nc2cncc(C(=O)c3cn(C(C)C)c4ncnc(N)c34)n2)[C@H]1c1ccc(F)cc1 | 11 ×10⁻⁶ cm/s | 360 nM | 80 nM | 160 nM | 99% | 74% | 46% | 57% | 73% | 50% | 19% | 8% | -2% | 460 nM | 340 nM | 590 nM | 620 nM
